Data set [1] relates to HEp-2. In words: Tested in vitro for the cytotoxicity as number of viable cells against Hep-2 cell line after 72 hr treatment at conc. of 10E-6. Conditions: Homo sapiens, HEp-2, 72 h; read-out: ID50 (the source's name). In kind it is functional. The essentials:
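Cytotoxicity read as number of viable cells. Hep-2 (MEM) received 72-h continuous drug treatment. L1210 and L1210/L-PAM (RPMI 1640) received 4-h treatment followed by 48-h incubation in drug-free medium. Media contained 10% fetal calf serum, glutamine, streptomycin and penicillin, at 37 °C in humidified 5% CO2.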

Data set [2] relates to HeLa. In words: Tested in vitro for the dose inhibiting cell proliferation by 50% against HeLa cell line after 24 hr treatment at conc. of 10E-6. In kind it is functional. Conditions: Homo sapiens, read-out: ID50 (the source's name).
Data set [3] relates to L1210. In words: Tested in vivo for optimal non-toxic dose against L1210 cell line in CDF1 mice. It counts as ADME, organism-based. Conditions: mouse. The essentials: (§1)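 CDF1 mice inoculated intraperitoneally with 10⁵ L1210 or L1210/L-PAM cells per mouse, then treated intraperitoneally after tumor transplant. T/C % = median survival time of treated mice / median survival time of controls × 100. Activity criterion is T/C ≥ 125%. Optimal nontoxic dose (OD) is defined as a dose below LD10.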

Data set [4] relates to L1210/LPAM. In words: Tested in vivo for optimal non-toxic dose against L1210/LPAM cell line in CDF1 mice. In kind it is ADME, organism-based. Conditions: mouse. The essentials:
as §1

The test system of data set [5] is L1210/LPAM. In words: Median survival time of treated to the control was determined in L1210/LPAM cell line. In kind it is functional, Mus musculus. The essentials:
as §1

Data set [6] deals with L1210. In words: Median survival time of treated to the control mice with L1210 tumor cells. In kind it is functional, Mus musculus. A digest of the protocol:
as §1

A short description of data set [7]: Tested in vitro for the resistance index ratio (ID50) of L1210/LPAM to L1210 cell line. In kind it is functional. The essentials: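 Resistance index = ID50 (L1210/L-PAM) / ID50 (L1210), where ID50 is the dose inhibiting proliferation by 50%. Cells were exposed to drug for 4 h, then incubated 48 h in drug-free medium. Culture was RPMI 1640 with 10% fetal calf serum, glutamine and antibiotics, at 37 °C in 5% CO2.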

In data set [8] the test system is L1210. In words: Tested in vitro for the cytotoxicity as number of viable cells against L1210 cell line after 4 hr treatment and 48 hr incubation in drug-free medium at conc. of 10E-6. Conditions: Mus musculus, L1210, 4 h treatment, 48 h drug-free incubation; read-out: ID50 (the source's name).
Data set [9] concerns L1210/LPAM. Kind of data set: Tested in vitro for the cytotoxicity as number of viable cells against L1210/LPAM cell line after 4 hr treatment and 48 hr incubation in drug-free medium at conc. of 10E-6. Conditions: Mus musculus, 48 h drug-free incubation, read-out: ID50 (the source's name).
The subject of data set [10] is L1210. Kind of data set: Median survival time of treated to the control was determined in L1210 cell line. In kind it is functional, Mus musculus. The essentials:
as §1

The structures appear in SMILES notation.

Take `Cl.Cn1cc(NC(=O)c2cc(NC(=O)c3cc(N(CCCl)CCCl)cn3C)cn2C)cc1C(=O)NCCC(=N)N`: the IC50 in [1] turned out to be 1220 nM; in [2], 1950 nM; in data set [8], 3530 nM; in data set [9] it was 4560 nM. The OD in [3] is 1.56 M; in data set [4], 1.56 mg/kg. The T/C (in general, the result in the treated group divided by that in the control group, in per cent) in [5] stood at 122%; in [6], 138%. Moreover, the Ratio in data set [7] was 1.3.

`Cl.Cn1cc(NC(=O)c2cc(NC(=O)c3cc(NC(=O)c4cc(N(CCCl)CCCl)cn4C)cn3C)cn2C)cc1C(=O)NCCC(=N)N`: the IC50 in data set [1] came to 100 nM; in data set [2], 60 nM; in data set [8] it was 80 nM; in data set [9] it was 70 nM. Besides, the OD in data set [3] and in data set [4] was 0.39 mg/kg each time. For the same molecule, the T/C was 167% in data set [5] and 188% in [6]. Moreover, the Ratio in [7] was 0.87.

In the case of `Cl.Cn1cc(NC(=O)c2cc(NC(=O)c3cc(NC(=O)c4cc(N(CCCl)CCCl)cs4)cn3C)cn2C)cc1C(=O)NCCC(=N)N`, the IC50 came out at 90 nM in data set [1], 50 nM in data set [2], 1930 nM in data set [8] and 1320 nM in data set [9]. For the same molecule, the OD in [3] and in [4] was 1.56 mg/kg each time. Moreover, the T/C in [5] amounted to 111%; in data set [6], 132%. Further, the Ratio in [7] is recorded as 0.69.

Consider `N[C@@H](Cc1ccc(N(CCCl)CCCl)cc1)C(=O)O` [MELPHALAN], for which the IC50 stood at 980 nM in data set [1], 1770 nM in data set [2], 1700 nM in [8] and 13100 nM in data set [9]. For the same molecule, the OD in data set [3] and in data set [4] was 10 mg/kg in each case. The T/C turned out to be 104% in data set [5] and 192% in data set [10]. Besides, the Ratio in [7] was 7.7.

`Cn1cc(NC(=O)c2cc(NC(=O)c3cc(NC=O)cn3C)cn2C)cc1C(=O)NCCC(=N)N` [STALLIMYCIN]: the IC50 came out at 97000 nM in data set [1], 48000 nM in [2], 488000 nM in [8] and 343000 nM in data set [9]. Also, the OD in [3] and in data set [4] was 200 mg/kg in each case. Also, the T/C was found to be 106% in data set [5] and 113% in [6]. For the same molecule, in data set [7], the Ratio turned out to be 0.7.

Take `Cl.Cn1cc(NC(=O)c2cc(NC(=O)c3cc(NC(=O)c4ccc(N(CCCl)CCCl)cc4)cn3C)cn2C)cc1C(=O)NCCC(=N)N` [TALLIMUSTINE CHLORIDE]: the IC50 in data set [1] is 190 nM; in data set [2] it was 20 nM; in data set [8], 1220 nM; in data set [9], 360 nM. Besides, the OD in data set [3] and in [4] was 3.12 mg/kg in each case. The T/C in data set [5] stood at 144%; in data set [6], 175%.

The values above are taken from ChEMBL document CHEMBL1124685, “Synthesis, DNA-binding properties, and antitumor activity of novel distamycin derivatives” (J Med Chem, 1989).
